Results: ChEMBL document CHEMBL1806381, “Unprecedented C-2 arylation of indole with diazonium salts: Syntheses of 2,3-disubstituted indoles and their antimicrobial activity” (Bioorg Med Chem Lett, 2011)
Converted amounts (≈) assume the structure as drawn.

Assays:
[1] = test system: Staphylococcus aureus; assay: Antimicrobial activity against methicillin-susceptible Staphylococcus aureus ATCC 29213 assessed as growth inhibition after 18 hrs by MTT assay; assay type: functional; settings: ATCC 29213, 18 h
Outline: (§1)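 Bacterial suspensions were adjusted to about 5×10^5 CFU/mL and treated with compounds in 2-fold serial dilutions. They were incubated for 18 h as ATCC recommends. Viability was read by MTT because the compounds are coloured.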

[2] = test system: Staphylococcus aureus; assay: Antimicrobial activity against methicillin-resistant Staphylococcus aureus BAA-44 assessed as growth inhibition after 18 hrs by MTT assay; assay type: functional; settings: BAA-44, 18 h
Outline: (§2)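 Bacterial suspensions adjusted to ~5×10^5 CFU/mL, treated with compounds in 2-fold serial dilutions, incubated per ATCC recommendations for 18 h. Viability read by MTT method, used because the compounds are coloured.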

[3] = test system: Enterococcus faecalis; assay: Antimicrobial activity against low-level vancomycin-resistant Enterococcus faecalis ATCC 51299 assessed as growth inhibition after 18 hrs by MTT assay; assay type: functional; settings: ATCC 51299, 18 h; outline: as §2
[4] = test system: Pseudomonas aeruginosa; assay: Antimicrobial activity against Pseudomonas aeruginosa ATCC 27853 assessed as growth inhibition after 18 hrs by MTT assay; assay type: functional; settings: ATCC 27853, 18 h; outline: as §1
[5] = test system: Acinetobacter baumannii; assay: Antimicrobial activity against Acinetobacter baumannii ATCC 15151 assessed as growth inhibition after 18 hrs by MTT assay; assay type: functional; settings: ATCC 15151, 18 h; outline: as §1
[6] = test system: Candida albicans; assay: Antimicrobial activity against Candida albicans ATCC 26555 assessed as growth inhibition after 18 hrs by MTT assay; assay type: functional; settings: ATCC 26555, 18 h
[7] = Antiproliferative activity against human HeLa cells after 72 hrs by MTT assay; assay type: cell-based

| SMILES | MIC [1] [µM] | MIC [2] [µM] | MIC [3] [µM] | MIC [4] [µM] | MIC [5] [µM] | MIC [6] [µM] | GI50 at 72 h [7] [µM] |
| --- | --- | --- | --- | --- | --- | --- | --- |
| Clc1ccc(-c2cc3ccccc3[nH]2)cc1 | > 100 | > 100 | > 100 | > 100 | > 100 | > 100 | > 100 |
| O=S(=O)(c1ccc(Cl)cc1)c1c(-c2ccc(Cl)cc2)[nH]c2ccccc12 | > 100 | > 100 | > 100 | > 100 | > 100 | > 100 | 14 |
| Clc1ccc(/N=N/c2c[nH]c3ccccc23)cc1 | 12.5 (≈ 3.2 µg/mL) | 12.5 (≈ 3.2 µg/mL) | 25 (≈ 6.39 µg/mL) | > 100 | > 100 | 12.5 (≈ 3.2 µg/mL) | 23 |
| Brc1ccc(/N=N/c2c[nH]c3ccccc23)cc1 | 6.3 (≈ 1.89 µg/mL) | 6.3 (≈ 1.89 µg/mL) | 12.5 (≈ 3.75 µg/mL) | > 100 | > 100 | 25 (≈ 7.5 µg/mL) | 49 |
| Brc1ccc(/N=N/c2c(-c3ccc(Br)cc3)[nH]c3ccccc23)cc1 | 6.3 (≈ 2.87 µg/mL) | 12.5 (≈ 5.69 µg/mL) | 6.3 (≈ 2.87 µg/mL) | > 100 | > 100 | > 100 | 9 |
| COc1ccc(/N=N/c2c(-c3ccc(OC)cc3)[nH]c3ccccc23)cc1 | 3.1 (≈ 1.11 µg/mL) | 50 (≈ 17.9 µg/mL) | > 100 | > 100 | > 100 | > 100 | 23 |
| Clc1ccc(/N=N/c2c(-c3ccc(Br)cc3)[nH]c3ccccc23)cc1 | 6.3 (≈ 2.59 µg/mL) | 6.3 (≈ 2.59 µg/mL) | 6.3 (≈ 2.59 µg/mL) | > 100 | > 100 | > 100 | 13 |
| Clc1ccc(/C=C/c2c[nH]c3ccccc23)cc1 | 25 (≈ 6.34 µg/mL) | > 100 | > 100 | > 100 | > 100 | > 100 | 64 |
| Clc1ccc(/C=C/c2[nH]c3ccccc3c2/C=C/c2ccc(Cl)cc2)cc1 | > 100 | > 100 | > 100 | > 100 | > 100 | > 100 | 69 |
| Clc1ccc(-c2cc3[nH]c4ccccc4c3cc2-c2ccc(Cl)cc2)cc1 | > 100 | > 100 | > 100 | > 100 | > 100 | > 100 | 16 |
| Clc1ccc(Sc2c(-c3ccc(Cl)cc3)[nH]c3ccccc23)cc1 | 1.6 (≈ 0.592 µg/mL) | 3.1 (≈ 1.15 µg/mL) | 3.1 (≈ 1.15 µg/mL) | > 100 | > 100 | > 100 | 6 |
| Clc1ccc(Sc2c(-c3ccc(Br)cc3)[nH]c3ccccc23)cc1 | 1.6 (≈ 0.664 µg/mL) | 3.1 (≈ 1.29 µg/mL) | 3.1 (≈ 1.29 µg/mL) | > 100 | > 100 | > 100 | 12 |
| Clc1ccc(Sc2c(-c3ccc(Cl)cc3)[nH]c3ccc(Cl)cc23)cc1 | 1.6 (≈ 0.648 µg/mL) | 1.3 (≈ 0.526 µg/mL) | 6.3 (≈ 2.55 µg/mL) | > 100 | > 100 | > 100 | 8 |
| Clc1ccc(Oc2c(-c3ccc(Cl)cc3)[nH]c3ccccc23)cc1 | 1.6 (≈ 0.567 µg/mL) | 3.1 (≈ 1.1 µg/mL) | 12.5 (≈ 4.43 µg/mL) | > 100 | > 100 | > 100 | 9 |
| Clc1ccc(Oc2c(-c3ccc(Cl)cc3)[nH]c3ccc(Cl)cc23)cc1 | 1.6 (≈ 0.622 µg/mL) | 0.6 (≈ 0.233 µg/mL) | 12.5 (≈ 4.86 µg/mL) | > 100 | > 100 | > 100 | 8 |
| Clc1ccc(Oc2c(-c3ccc(Cl)cc3)[nH]c3ccc(Br)cc23)cc1 | 3.1 (≈ 1.34 µg/mL) | 3.1 (≈ 1.34 µg/mL) | 12.5 (≈ 5.41 µg/mL) | > 100 | > 100 | > 100 | 3 |
| Fc1ccc2[nH]c(-c3ccc(Cl)cc3)c(Oc3ccc(Cl)cc3)c2c1 | 1.6 (≈ 0.596 µg/mL) | 1.6 (≈ 0.596 µg/mL) | 6.3 (≈ 2.35 µg/mL) | > 100 | > 100 | > 100 | 13 |
| COc1ccc2[nH]c(-c3ccc(Cl)cc3)c(Oc3ccc(Cl)cc3)c2c1 | 12.5 (≈ 4.8 µg/mL) | 6.3 (≈ 2.42 µg/mL) | 25 (≈ 9.61 µg/mL) | > 100 | > 100 | > 100 | 24 |
| Fc1cccc2c(Oc3ccc(Cl)cc3)c(-c3ccc(Cl)cc3)[nH]c12 | 1.6 (≈ 0.596 µg/mL) | 1.3 (≈ 0.484 µg/mL) | 3.1 (≈ 1.15 µg/mL) | > 100 | > 100 | > 100 | 13 |
| O=C(c1ccc(Cl)cc1)c1c(-c2ccc(Cl)cc2)[nH]c2ccccc12 | > 100 | > 100 | > 100 | > 100 | > 100 | > 100 | 19 |
| CC1(C)S[C@@H]2[C@H](NC(=O)Cc3ccccc3)C(=O)N2[C@H]1C(=O)O [PENICILLIN G] | 23.9 (≈ 7.99 µg/mL) | > 100 | 11.9 (≈ 3.98 µg/mL) | – | – | – | – |
| CN[C@H](CC(C)C)C(=O)N[C@H]1C(=O)N[C@@H](CC(N)=O)C(=O)N[C@H]2C(=O)N[C@H]3C(=O)N[C@H](C(=O)N[C@H](C(=O)O)c4cc(O)cc(O)c4-c4cc3ccc4O)[C@H](O)c3ccc(c(Cl)c3)Oc3cc2cc(c3O[C@@H]2O[C@H](CO)[C@@H](O)[C@H](O)[C@H]2O[C@H]2C[C@](C)(N)[C@H](O)[C@H](C)O2)Oc2ccc(cc2Cl)[C@H]1O [VANCOMYCIN] | 2.8 (≈ 4.06 µg/mL) | 2.8 (≈ 4.06 µg/mL) | 86.3 (≈ 125 µg/mL) | – | – | – | – |
